MC4R antag cAMP = blocks human MC4R cAMP signaling; P32245; MC4R-expressing cells, MTII-stimulated cAMP, LANCE TR-FRET; inhibition, % at 6.5 µM; 360,000 tested, 0.48% active;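 active = inhibition above its plate's cutoff, the mean of tested wells on that plate plus 3 SD, cut at about 29% in these data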;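 note: 0% = Melanotan II alone and 100% = Melanotan II plus saturating MCL0020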
Target sequence (P32245 whole entry, looked up): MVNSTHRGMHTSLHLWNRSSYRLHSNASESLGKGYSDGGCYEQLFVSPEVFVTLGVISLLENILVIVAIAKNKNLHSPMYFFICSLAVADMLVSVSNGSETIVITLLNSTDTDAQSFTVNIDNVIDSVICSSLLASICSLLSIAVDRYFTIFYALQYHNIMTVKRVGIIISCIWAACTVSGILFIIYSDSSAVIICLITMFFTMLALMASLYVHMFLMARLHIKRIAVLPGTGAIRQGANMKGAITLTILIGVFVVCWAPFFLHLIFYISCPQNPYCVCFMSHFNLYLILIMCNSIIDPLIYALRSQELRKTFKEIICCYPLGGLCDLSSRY
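System: U2OS-MC4R stable cell line; Technique: Eu-cAMP/anti-cAMP TR-FRET, emission 671 nm; Repeats: single well per compound; Also added: Melanotan II; Dosing: one concentration, 6.5 µM nominal; Schedule: 30-min compound, 1-h challenge, 1-h detection, room temperature.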
MC4R barr agon = human MC4R agonism via beta-arrestin; 360,000 tested, 0.98% active; activation, % at 8.9 µM; P32245; U2OS MC4R beta-arrestin complementation, luminescence; percent of melanotan II response, DMSO zero; AID 540308;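 active = activation above a per-plate cutoff, the mean activation of sample wells on that plate plus 3 SD, cut at about 8% in these data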
CFTR F508del cor = CFTR F508del correction in bronchial cells; 350,000 tested, 0.36% active; AID 720511; activity (quench increase), % at 7.58 µM; CFBE cells, YFP halide quenching; stimulated with forskolin plus potentiator P3; % fluorescence drop versus neutral controls;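 active = mean added fluorescence quench of at least 8% versus neutral control, with both replicates also reaching 8%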;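 note: cells transiently co-express mutant CFTR-F508del with the halide-sensitive YFP; corrector assay measuring rescue of mutant channel to the surface after 24 h compound exposure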
SMARCA2 act = activators of SMARCA2 function. MG213 cells, MMTV-luciferase reporter, dexamethasone, overnight. activation, % at 9.1 µM. 370,000 tested, 1% active; in the data active = activation above about 7.8%;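 note: 0% = vehicle wells and 100% = reference activator wells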
MC4R barr ag = human MC4R beta-arrestin agonism confirmation; shares compounds with MC4R barr agon; U2OS MC4R beta-arrestin recruitment, luminescence; scaled DMSO 0%, Melanotan II 100%; activation, % at 8.9 µM; 2,400 tested, 31% active; AID 602192;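 active = mean activation across replicates above the hit cutoff set in the earlier primary screen, cut at about 8% in these data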
MOR DOR agonist = OPRM1-OPRD1 heterodimer agonism counter-screen | U2OS PathHunter beta-arrestin, beta-gal luminescence; percent of deltorphin B response, DMSO zero | activation, % at 9.2 µM | 2,400 tested, 5.8% active | shares compounds with MC4R barr agon;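 active = mean activation across replicates exceeds the hit threshold derived in the earlier primary screen, cut at about 18% in these data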;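 note: 100% = deltorphin B at 0.9 µM final and 0% = DMSO alone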
An asterisk follows results filed as active. Most compounds without a hit are left out; they make up all but 2.1% or so of the library.

Screening COc1ccc(OCC(=O)N/N=C/C(C)=C/c2ccco2)c(Br)c1 returned MC4R antag cAMP 18, MC4R barr agon 19*, CFTR F508del cor 1, SMARCA2 act -1, MC4R barr ag -1 and MOR DOR agonist 8.
CCNC(=O)C[C@H]1C=C[C@@H](NC(=O)NC2CCCCC2)[C@H](CO)O1 was read as CFTR F508del cor 0.
Cc1[nH]c2ccccc2c1C(=O)COC(=O)C1CC(O)CN1S(=O)(=O)c1ccc(Cl)cc1 (configuration not stated) was read as MC4R antag cAMP -1, MC4R barr agon 0, CFTR F508del cor -2 and SMARCA2 act 0.
Screening C[C@H](CO)N1C[C@H](C)[C@H](CN(C)C)Oc2cc(Br)ccc2S1(=O)=O returned CFTR F508del cor 1.
`COc1ccc(OC)c(Cc2nnc(CCC(=O)N3CCCCC3)o2)c1` gave MC4R antag cAMP 4, MC4R barr agon -2, CFTR F508del cor 1 and SMARCA2 act 1.
`CN1C(=O)c2cc(NC(=O)c3cccs3)ccc2OC[C@H]2O[C@H](CC(=O)N3CCCCC3)CC[C@H]21` gave CFTR F508del cor -2.
For CC(C)(C)C(=O)NC(=S)Nc1sc2c(c1C#N)CCCCC2 the results were MC4R antag cAMP -5, MC4R barr agon 17*, SMARCA2 act -1, MC4R barr ag -3 and MOR DOR agonist 2.
CN(C)c1ccc(NC(=O)c2ccc3c(c2)nnn3C)cc1 was read as MC4R antag cAMP -4, MC4R barr agon 1, CFTR F508del cor -1 and SMARCA2 act 3.
`CCn1c2ccccc2c2cc(CNCc3ccc(OC)cc3OC)ccc21` gave MC4R antag cAMP 2, MC4R barr agon 41*, CFTR F508del cor -3, SMARCA2 act -6, MC4R barr ag 52* and MOR DOR agonist 21*.
For O=C(COC(=O)/C=C/c1ccccc1Cl)NCCc1ccc(Cl)cc1Cl the results were MC4R antag cAMP 17, MC4R barr agon 9.9*, SMARCA2 act -4, MC4R barr ag 1 and MOR DOR agonist 3.
For CC(=O)Nc1cc(-c2cccc(F)c2)cn2c(-c3ccc(F)c(Cl)c3)cnc12 the results were MC4R antag cAMP 5, MC4R barr agon 16*, CFTR F508del cor -2, SMARCA2 act -2, MC4R barr ag 19* and MOR DOR agonist 3.
`CSc1nc2nccc(-c3ccc(-c4ccccc4)cc3)n2n1` gave MC4R antag cAMP 20, MC4R barr agon 11*, SMARCA2 act 1, MC4R barr ag 1 and MOR DOR agonist 4.
Screening Cc1ccc(OCC(=O)O/N=C(\N)c2ccccn2)cc1 returned MC4R antag cAMP 5, MC4R barr agon -2, CFTR F508del cor -2 and SMARCA2 act 3.
Cn1cnnc1SCC(=O)Nc1ccc2nc(SCc3cccc4ccccc34)sc2c1 was read as MC4R antag cAMP 10, MC4R barr agon 9.6*, SMARCA2 act -1, MC4R barr ag 3 and MOR DOR agonist 3.
`CCOC(=O)c1c(NC(=O)COC(=O)c2nccnc2N)sc2c1CCC2` gave MC4R antag cAMP -4, MC4R barr agon 16*, CFTR F508del cor -6, SMARCA2 act 1, MC4R barr ag 5 and MOR DOR agonist 6.
COc1ccc(NC(=O)N(C)C[C@H]2Oc3ccc(NC(=O)Cn4cnnn4)cc3C(=O)N([C@H](C)CO)C[C@H]2C)cc1 was read as CFTR F508del cor 4.
For CO[C@@H]1CN(C)C(=O)c2ccc(NC(=O)C3CCC3)cc2OC[C@@H](C)N(Cc2ccc(F)cc2)C[C@H]1C the results were CFTR F508del cor 2.
For COC(=O)c1ccc(C(=O)OC)c(NC(=O)CN2CCN(c3ccccc3)CC2)c1 the results were MC4R antag cAMP -3, MC4R barr agon 15*, CFTR F508del cor -2, SMARCA2 act 1, MC4R barr ag 14* and MOR DOR agonist 14.
`COc1cc(/C=N/NC(=O)c2ccccn2)ccc1OC(=O)c1ccc(Br)cc1` gave MC4R antag cAMP -1, MC4R barr agon 2, CFTR F508del cor -1 and SMARCA2 act 3.
Screening CS(=O)(=O)c1ccc2nc(NC(=O)c3ccc(NS(=O)(=O)c4ccc(F)c(F)c4)cc3)sc2c1 returned MC4R antag cAMP 10, MC4R barr agon 0, CFTR F508del cor -2 and SMARCA2 act -2.
O=C(COC(=O)c1ccccc1NC(=O)c1ccco1)NCCC1=CCCCC1 was read as MC4R antag cAMP -1, MC4R barr agon 14*, SMARCA2 act 4, MC4R barr ag 2 and MOR DOR agonist 4.
For CCc1c(C(=O)Nc2cc(C)ccc2OC)[nH]c(C)c1C(C)=O the results were MC4R antag cAMP 3, MC4R barr agon 11*, SMARCA2 act -1, MC4R barr ag 10* and MOR DOR agonist 6.
For CCn1cc(Br)c(C(=O)Nc2ccc(F)cc2F)n1 the results were MC4R antag cAMP 9, MC4R barr agon 1, CFTR F508del cor -1 and SMARCA2 act 0.
COc1ccc(S(=O)(=O)N(C)C[C@@H]2Oc3ccc(NC(=O)Nc4c(C)noc4C)cc3C(=O)N([C@H](C)CO)C[C@H]2C)cc1 was read as CFTR F508del cor -1.
O=C(NC1CCCC1)C1C(c2ccc(C(F)(F)F)cc2)=Nc2ccccc2N1C(=O)c1ccco1 (configuration not stated) was read as CFTR F508del cor -1 and SMARCA2 act 3.
Screening COc1ccc(CN(C)C[C@@H]2Oc3ccc(NS(=O)(=O)c4ccc(C)cc4)cc3CC(=O)N([C@H](C)CO)C[C@H]2C)cc1 returned CFTR F508del cor 2.
Screening N#Cc1c(C(F)(F)F)cc(-c2cccs2)nc1SCc1cccnc1 returned MC4R antag cAMP 4, MC4R barr agon 12*, SMARCA2 act -1, MC4R barr ag 1 and MOR DOR agonist 1.
`COc1cccc(-c2cnc3c(NC=O)cc(-c4cccc(NC(C)=O)c4)cn23)c1` gave MC4R antag cAMP -6, MC4R barr agon 12*, CFTR F508del cor -3, SMARCA2 act 2, MC4R barr ag 12* and MOR DOR agonist 2.
`O=C(Nc1cccc([N+](=O)[O-])c1)c1ccc(-c2ccccc2)cc1` gave MC4R antag cAMP 9, MC4R barr agon 39*, CFTR F508del cor 0, SMARCA2 act 2, MC4R barr ag 6 and MOR DOR agonist 25*.

Source: PubChem (several laboratories)
